SMILES strings stand for the structures.

The target of assay [1] is T1, Polyunsaturated fatty acid 5-lipoxygenase (Rattus norvegicus) (UniProt P12527).
T1 sequence (whole entry): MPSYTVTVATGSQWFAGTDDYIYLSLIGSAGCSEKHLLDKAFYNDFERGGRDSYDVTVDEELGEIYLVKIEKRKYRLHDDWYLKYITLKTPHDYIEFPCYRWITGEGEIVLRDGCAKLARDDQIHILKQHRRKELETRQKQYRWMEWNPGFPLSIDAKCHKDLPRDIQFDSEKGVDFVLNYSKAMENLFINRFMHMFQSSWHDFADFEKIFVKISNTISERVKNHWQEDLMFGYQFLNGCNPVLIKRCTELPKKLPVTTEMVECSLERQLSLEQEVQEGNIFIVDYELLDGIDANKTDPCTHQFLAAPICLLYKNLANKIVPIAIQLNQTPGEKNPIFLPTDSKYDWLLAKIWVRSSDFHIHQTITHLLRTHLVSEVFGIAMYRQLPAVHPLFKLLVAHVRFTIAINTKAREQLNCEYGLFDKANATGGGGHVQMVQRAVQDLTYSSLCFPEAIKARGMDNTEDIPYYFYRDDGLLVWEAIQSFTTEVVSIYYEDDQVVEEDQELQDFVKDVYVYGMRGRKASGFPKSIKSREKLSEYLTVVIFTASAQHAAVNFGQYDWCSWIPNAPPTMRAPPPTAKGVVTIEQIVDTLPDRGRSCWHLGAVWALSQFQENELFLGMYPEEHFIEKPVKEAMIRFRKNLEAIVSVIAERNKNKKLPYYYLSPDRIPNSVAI
The assay is described as follows: Ability to inhibit the rat Lipoxygenase in vitro was determined; NA is <50% inhibition at 100 uM. Summed up: (§1)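 Source is rat polymorphonuclear leukocyte (PMN) 5-lipoxygenase. IC50 values come from nonlinear regression analysis, significant at p < 0.05.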

The target in assay [2] is T2, Polyunsaturated fatty acid 5-lipoxygenase (Rattus norvegicus, UniProt P12527).
T2 sequence (P12527 whole entry): T1 sequence (whole entry)
The assay is described as follows: (§2) Ability to inhibit Lipoxygenase in vitro was determined.

Assay [3] has as its system Cavia porcellus. The assay is described as follows: Ability to inhibit the Ovalbumin induced bronchospasm in guinea pig was determined in vivo at a dose of 50 mg/kg id. It counts as functional. The note with it: route intraduodenal. Summed up:
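Guinea pigs were challenged with LTD4 or ovalbumin to induce bronchospasm, and test agent was given intraduodenally. Read-out is percent inhibition of bronchospasm. Significance uses a two-tailed Student's t test (p < 0.05). N is the number of treated animals.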

Assay [4] concerns the target T1, Polyunsaturated fatty acid 5-lipoxygenase (Rattus norvegicus). The assay is described as follows: Ability to inhibit Lipoxygenase in vitro was determined; NA is <50% inhibition at 100 uM. Summed up: as §1
Assay [5] deals with T2, Polyunsaturated fatty acid 5-lipoxygenase. The description is as §2. Summed up: as §1
The source holds these as a separate data set.

Broadly, the inhibition is how much of the control response was suppressed. A higher inhibition goes with strong suppression. On to `Cn1c(COc2cccc(NC(=O)CCC(=O)O)c2)nc2ccccc21`, for which the inhibition in assay [1] is less than 50%.

By IC50 is commonly meant the concentration that gives 50% inhibition. Higher therefore signals a need for much substance. In general, inhibition in vivo refers to the change of the read-out against control, counted positive when it falls. `COC(=O)CCC(=O)Nc1cccc(Oc2nc3ccccc3s2)c1` gave an IC50 in assay [2] of 27.1 µM. Also, the inhibition in vivo at 50 mg/kg in assay [3] is 7%.

In assay [4], `COC(=O)C1CC(=O)N(c2cccc(OCc3nc4ccccc4n3C)c2)C1` (stereo not drawn) had an inhibition of less than 50%.

In the case of `COC(=O)CCC(=O)Nc1cccc(OCC(=O)Nc2ccccc2)c1`, the inhibition in assay [4] was less than 50%. The inhibition in vivo at 50 mg/kg in assay [3] is 7%.

For the molecule `COC(=O)CCC(=O)Nc1cccc(OCc2cc3ccccc3o2)c1`, the IC50 in assay [2] was 17.9 µM. For the same molecule, the inhibition in vivo at 50 mg/kg in assay [3] came to 12%.

Molecule `COC(=O)CCC(=O)Nc1cccc(OCc2ccccn2)c1` registered an inhibition in assay [4] of less than 50%.

Consider `COC(=O)CCC(=O)Nc1cccc(OCc2nc3ccccc3n2C)c1`, for which, in assay [5], the IC50 was 7.2 µM. In addition, the inhibition in vivo at 50 mg/kg in assay [3] came to 60%.

Consider `COC(=O)C1CC(=O)N(c2cccc(OCc3nc4ccccc4s3)c2)C1` (stereo not drawn), for which inhibition in assay [2] was half-maximal at 14 µM (IC50).

In turn, `COC(=O)CCC(=O)Nc1cccc(OCc2nc3ccccc3o2)c1` yielded an IC50 in assay [5] of 69.7 µM. Besides, the inhibition in vivo at 50 mg/kg in assay [3] was -65%.

Molecule `COC(=O)CCC(=O)N(C)c1cccc(OCc2nc3ccccc3s2)c1` had an IC50 in assay [2] of 21 µM. In addition, in assay [3], the inhibition in vivo at 50 mg/kg is 19%.

Regarding `CCCCCC(O)c1cccc(OCc2ccc3ccccc3n2)c1` (stereo not drawn) [REV-5901], in assay [3], the inhibition in vivo at 50 mg/kg was 60.2%.

As for `O=C(O)CCC(=O)Nc1cccc(OCc2nc3ccccc3s2)c1`, the inhibition in assay [4] is less than 50%.

These data come from ChEMBL document CHEMBL1123920, “Leukotriene D4 antagonists and 5-lipoxygenase inhibitors. Synthesis of benzoheterocyclic [(methoxyphenyl)amino]oxoalkanoic acid esters” (J Med Chem, 1987).
